Reference: publication PMC4593655 (Bioorganic & medicinal chemistry, 2015)

Experiments:
[1] = test system: NCI full panel of 60 cell lines; experiment: NCI 5-dose assay, full panel overview; type: cell-based, human; settings: for CC50: Homo sapiens, 60 cell, read-out: pLC50 MG_MID (converted); for cytotoxicity in NCI screen: in words; for pTGI MG_MID: mean graph midpoint over all tested cell lines; for pTGI No. giving positive results: number of cell lines for which TGI ≤100 μM; for cellular lines with 50% growth inhibition at submicromolar concentrations: number of cell lines of those tested
Method in brief: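 Five-dose NCI standard protocol screen of test compound against 60 human tumour lines from nine cancer types. pGI₅₀, pTGI and pLC₅₀ are −log molar concentrations giving 50% net growth inhibition, total growth inhibition and 50% net cell death. MG_MID is the arithmetic mean over all tested lines. Counts give the lines with each value ≤100 μM. Where an effect was not reached, the highest tested concentration was used.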

purified tubulin = experiment: Assembly of purified tubulin; type: biochemical; settings: data not presented
tubulin = experiment: Inhibition of colchicine binding to tubulin; settings: data not presented
K562 cells [2] = experiment: Cell morphology under light microscopy; type: cell-based, human; settings: K562, 48 h, 10 and 25 μM
Method in brief: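 K562 cells, cultured in medium with 5% FBS, 100 U/mL penicillin and 100 μg/mL streptomycin at 37 °C under 5% CO₂, were seeded at 8 × 10³/well and exposed to test compound for 48 h alongside untreated control. Morphology was then examined by light microscopy at 200× magnification.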

K562 cells [3] = experiment: Hoechst 33342 nuclear staining, fluorescence microscopy; type: cell-based, human; settings: 10 μM, 48 h
Method in brief: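 K562 cells were plated at 8 × 10³/well on poly-D-lysine-coated plates and left to adhere overnight. They were prestained with Hoechst 33342 in medium for 30 min, washed with PBS and resuspended in medium, then given test compound or vehicle for 48 h.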

K562 cells [4] = experiment: Annexin V-FITC/PI staining flow cytometry; type: cell-based, human; settings: 10 μM, 24 h
Method in brief: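 K562 cells were grown in RPMI 1640 with 5% FBS and antibiotics at 37 °C in 5% CO₂, then exposed to test compound for 24 h. Cells were harvested, centrifuged at 800 rpm for 10 min and washed in PBS. 10⁵ cells per sample were stained with annexin V-FITC plus PI for 15 min in the dark. Flow cytometry read FL1 (530 nm) and FL3 (>575 nm) over 10,000 events. Areas: C1 necrotic, C2 late apoptotic, C3 viable, C4 early apoptotic.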

pro-caspase 6 = experiment: Western blotting analysis of pro-caspase 6; type: cell-based, human; settings: K562, 10 μM, 48 h
Method in brief: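 K562 cells were seeded at 1.5 × 10⁵/well and treated 48 h with 10 μM test compound. Lysate protein was measured by Lowry assay, run on SDS-PAGE and transferred to nitrocellulose. Pro-caspase 3 and 6 were detected with specific alkaline phosphatase-conjugated antibodies. Loading was checked by Ponceau red and β-actin immunoblot, and bands were quantified by densitometry. Blots are representative of at least three experiments.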

| SMILES | CC50 [1] [µM] | cytotoxicity in NCI screen [1] | pTGI MG_MID [1] | pTGI No. giving positive results [1] | cellular lines with 50% growth inhibition at submicromolar concentrations [1] | effects on the assembly of purified tubulin (purified tubulin) | inhibition of colchicine binding to tubulin (tubulin) | morphological changes (K562 cells [2]) | nuclear morphology typical of apoptosis (K562 cells [3]) | necrotic cells (K562 cells [4]) | reduction in the level of pro-caspase 6 (pro-caspase 6) [%] |
| --- | --- | --- | --- | --- | --- | --- | --- | --- | --- | --- | --- |
| NC(=O)c1cc(Cl)ccc1NC(=O)COc1ccccc1 [Compound 17f, 5-Chloro-2-(2-phenoxyacetamido)benzamide] | > 100 | low cytotoxicity | 4.14 | 10 | 3 of 57 | negligible effects | negligible effects |  |  |  |  |
| NC(=O)c1cc(I)ccc1NC(=O)COc1ccccc1 [Compound 17j, 5-Iodo-2-(2-phenoxyacetamido)benzamide] | > 89.1 | low cytotoxicity | 4.45 | 25 | 44 of 56 | negligible effects | negligible effects | remarkable reduction in cell number and cell size | chromatin condensation and nuclear fragmentation | no necrotic cells were detected | −20 |
| COc1ccc(NC(=O)COc2ccccc2)c(C(N)=O)c1 [Compound 17r, 5-Methoxy-2-(2-phenoxyacetamido)benzamide] | > 97.7 | low cytotoxicity | 4.31 | 25 | 30 of 56 | negligible effects | negligible effects |  |  |  |  |
| COc1cc(NC(=O)COc2ccccc2)c(C(N)=O)cc1OC [Compound 17u, 4,5-Dimethoxy-2-(2-phenoxyacetamido)benzamide] | > 93.3 | low cytotoxicity | 4.31 | 23 | 26 of 58 | negligible effects | negligible effects | remarkable reduction in cell number and cell size | chromatin condensation and nuclear fragmentation |  | −50 |
